{"source": "ChEMBL document CHEMBL3525963", "about": "“Tissue distribution and elimination of [14C]apixaban in rats” (Drug Metab Dispos, 2011)", "format_in_all_cases": "ADME, organism-based", "design_in_all_cases": "dose 5 mg/kg, dosed compound name [14C]-apixaban, route oral", "settings_in_all_cases": "in vivo", "key": {"Spleen [1]": {"test_system": "Spleen", "assay": "Biodistribution in male Sprague-Dawley rat spleen at 5 mg/kg, po administered as single dose measured after 4 hrs", "summary_of_the_method": "(§1)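 [14C]apixaban (1.0 mg/mL, 20 μCi/mL) in 0.5% Tween 80 in Labrafil, given by oral gavage at 100 μCi/kg to male rats (225-252 g) fasted overnight through 4 h post-dose. One rat per time point. Carcasses frozen in hexane/dry ice and cut into 40 µm sagittal sections. QWBA read on phosphor plates against [14C]glucose standards, reported as µg eq/g. LLOQ 0.037 µg eq/g.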"}, "Rattus norvegicus [2]": {"test_system": "Rattus norvegicus", "assay": "Biodistribution in female Sprague-Dawley rat salivary gland at 5 mg/kg, po administered as single dose measured after 72 hrs", "summary_of_the_method": "(§2)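 Quantitative whole-body autoradiography was run after a single 5 mg/kg (100 μCi/kg) oral gavage to fasted female or pregnant SD rats, one rat per time point. Carcasses were frozen in hexane/dry ice, and 40 µm sagittal sections were dried at −20°C for at least 48 h. Sections were exposed to a phosphor plate alongside [14C]glucose standards (0.001–6.5 µCi/g). Results are µg eq/g, with LLOQ 0.037 µg eq/g.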"}, "Harderian gland [3]": {"test_system": "Harderian gland", "assay": "Biodistribution in pregnant Sprague-Dawley rat harderian gland at 5 mg/kg, po administered as single dose measured after 4 hrs"}, "Adrenal gland [4]": {"test_system": "Adrenal gland", "assay": "Biodistribution in female Sprague-Dawley rat adrenal gland at 5 mg/kg, po administered as single dose measured after 4 hrs", "summary_of_the_method": "(§3)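 [¹⁴C]Apixaban given by oral gavage at 5 mg/kg (100 μCi/kg) in 0.5% Tween 80 in Labrafil (1.0 mg/mL dosing solution) to rats fasted overnight through 4 h post-dose. One rat per time point; carcass frozen in hexane/dry ice. Quantitative whole-body autoradiography used 40 µm sagittal sections and a phosphor imaging plate calibrated with [¹⁴C]glucose standards (0.001–6.5 μCi/g). Read-out in µg eq apixaban/g; LLOQ 0.037 μg eq/g.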"}, "Brain": {"test_system": "Brain", "assay": "Biodistribution in pregnant Sprague-Dawley rat brain at 5 mg/kg, po administered as single dose measured after 48 hrs", "summary_of_the_method": "(§4)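 Fasted pregnant SD rats (n=6, 270-319 g) each received one oral gavage dose of [14C]apixaban, 5 mg/kg (100 μCi/kg), in 0.5% Tween 80/Labrafil. One rat was killed at each of 0.5, 1, 4, 8, 24 and 48 h. Carcasses were frozen in hexane/dry ice, cut into 40 µm sagittal sections, exposed to phosphor plates and quantified against [14C]glucose standards as µg eq/g. LLOQ was 0.037 µg eq/g.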"}, "Rattus norvegicus [5]": {"test_system": "Rattus norvegicus", "assay": "Biodistribution in female Sprague-Dawley rat salivary gland at 5 mg/kg, po administered as single dose measured after 1 hr", "summary_of_the_method": "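[14C]apixaban (20 μCi/mL in dosing solution) in 0.5% Tween 80 in Labrafil given by oral gavage to fasted female rats, 206-213 g, at 100 μCi/kg. One rat per time point was euthanized and snap-frozen. Sagittal 40 µm whole-body sections were read by QWBA phosphor imaging against [14C]glucose standards. Results are in µg eq apixaban/g, with LLOQ 0.037 μg eq/g.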"}, "Lung [6]": {"test_system": "Lung", "assay": "Biodistribution in male Sprague-Dawley rat lung at 5 mg/kg, po administered as single dose measured after 0.5 hrs", "summary_of_the_method": "as §1"}, "Rattus norvegicus [7]": {"test_system": "Rattus norvegicus", "assay": "Biodistribution in fetal brain of pregnant Sprague-Dawley rat at 5 mg/kg, po administered as single dose measured after 4 hrs", "summary_of_the_method": "(§5)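 Pregnant SD rats received a single oral gavage of [14C]apixaban at 5 mg/kg (100 μCi/kg; 1.0 mg/mL, 20 μCi/mL in 0.5% Tween 80/Labrafil) after fasting, one dam per time point. Frozen carcasses were cut into 40 µm sagittal sections and read by phosphor-imaging QWBA against [14C]glucose standards. Fetal tissue radioactivity is reported as µg eq/g, with LLOQ 0.037 µg eq/g.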"}, "Heart": {"test_system": "Heart", "assay": "Biodistribution in pregnant Sprague-Dawley rat heart at 5 mg/kg, po administered as single dose measured after 8 hrs"}, "Muscle tissue": {"test_system": "Muscle tissue", "assay": "Biodistribution in female Sprague-Dawley rat muscle at 5 mg/kg, po administered as single dose measured after 72 hrs", "summary_of_the_method": "as §2"}, "Thymus": {"test_system": "Thymus", "assay": "Biodistribution in male Sprague-Dawley rat thymus at 5 mg/kg, po administered as single dose measured after 1 hr"}, "Spleen [8]": {"test_system": "Spleen", "assay": "Biodistribution in male Sprague-Dawley rat spleen at 5 mg/kg, po administered as single dose measured after 24 hrs", "summary_of_the_method": "(§6)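 Fasted male SD rats (225-252 g) each received one oral gavage dose of [14C]apixaban, 5 mg/kg (100 μCi/kg), in 0.5% Tween 80/Labrafil vehicle. One rat was killed per time point, from 0.5 to 168 h. Frozen carcasses were cut into 40 µm sagittal whole-body sections and read by QWBA phosphor imaging against [14C]glucose calibrants. Results are in µg apixaban eq/g; BLQ <0.037 µg eq/g.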"}, "Blood": {"test_system": "Blood", "assay": "Biodistribution in pregnant Sprague-Dawley rat blood at 5 mg/kg, po administered as single dose measured after 48 hrs", "summary_of_the_method": "as §4"}, "Lung [9]": {"test_system": "Lung", "assay": "Biodistribution in female Sprague-Dawley rat lung at 5 mg/kg, po administered as single dose measured after 1 hr", "summary_of_the_method": "as §3"}, "Adrenal gland [10]": {"test_system": "Adrenal gland", "assay": "Biodistribution in male Sprague-Dawley rat adrenal gland at 5 mg/kg, po administered as single dose measured after 24 hrs", "summary_of_the_method": "as §6"}, "Rattus norvegicus [11]": {"test_system": "Rattus norvegicus", "assay": "Biodistribution in pregnant Sprague-Dawley rat pituitary gland at 5 mg/kg, po administered as single dose measured after 48 hrs", "summary_of_the_method": "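Pregnant SD rats (270-319 g) were fasted overnight and given one oral gavage of 5 mg/kg (100 μCi/kg) in 0.5% Tween 80 in Labrafil. One rat was euthanized per time point (0.5, 1, 4, 8, 24, 48 h) and the carcass frozen. 40 µm sagittal sections were phosphor-imaged against [14C]glucose standards and results reported as µg eq/g; LLOQ 0.037 µg eq/g.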"}, "Lung [12]": {"test_system": "Lung", "assay": "Biodistribution in male Sprague-Dawley rat lung at 5 mg/kg, po administered as single dose measured after 1 hr", "summary_of_the_method": "as §1"}, "Rattus norvegicus [13]": {"test_system": "Rattus norvegicus", "assay": "Biodistribution in fetal brain of pregnant Sprague-Dawley rat at 5 mg/kg, po administered as single dose measured after 24 hrs", "summary_of_the_method": "as §2"}, "Spleen [14]": {"test_system": "Spleen", "assay": "Biodistribution in pregnant Sprague-Dawley rat spleen at 5 mg/kg, po administered as single dose measured after 1 hr"}, "Rattus norvegicus [15]": {"test_system": "Rattus norvegicus", "assay": "Biodistribution in pregnant Sprague-Dawley rat bone marrow at 5 mg/kg, po administered as single dose measured after 24 hrs", "summary_of_the_method": "as §4"}, "Rattus norvegicus [16]": {"test_system": "Rattus norvegicus", "assay": "Biodistribution in fetal brain of pregnant Sprague-Dawley rat at 5 mg/kg, po administered as single dose measured after 8 hrs", "summary_of_the_method": "as §5"}, "Rattus norvegicus [17]": {"test_system": "Rattus norvegicus", "assay": "Biodistribution in male Sprague-Dawley rat salivary gland at 5 mg/kg, po administered as single dose measured after 72 hrs", "summary_of_the_method": "as §6"}, "Rattus norvegicus [18]": {"test_system": "Rattus norvegicus", "assay": "Biodistribution in pregnant Sprague-Dawley rat salivary gland at 5 mg/kg, po administered as single dose measured after 0.5 hrs"}, "Lung [19]": {"test_system": "Lung", "assay": "Biodistribution in pregnant Sprague-Dawley rat lung at 5 mg/kg, po administered as single dose measured after 8 hrs"}, "Harderian gland [20]": {"test_system": "Harderian gland", "assay": "Biodistribution in pregnant Sprague-Dawley rat harderian gland at 5 mg/kg, po administered as single dose measured after 8 hrs"}, "Rattus norvegicus [21]": {"test_system": "Rattus norvegicus", "assay": "Biodistribution in male Sprague-Dawley rat kidney cortex at 5 mg/kg, po administered as single dose measured after 72 hrs", "summary_of_the_method": "as §6"}}}
{"smiles": "COc1ccc(-n2nc(C(N)=O)c3c2C(=O)N(c2ccc(N4CCCC[14C]4=O)cc2)CC3)cc1", "values": [{"measurement": "Radiolabel recovery", "setting": "Spleen [1]", "value": 0.28, "unit": "ugequiv/g"}, {"measurement": "Radiolabel recovery", "setting": "Rattus norvegicus [2]", "value": "Not detected assumed BLQ"}, {"measurement": "Radiolabel recovery", "setting": "Harderian gland [3]", "value": 1.1, "unit": "ugequiv/g"}, {"measurement": "Radiolabel recovery", "setting": "Adrenal gland [4]", "value": 0.9, "unit": "ugequiv/g"}, {"measurement": "Radiolabel recovery", "setting": "Brain", "value": "Not detected assumed BLQ"}, {"measurement": "Radiolabel recovery", "setting": "Rattus norvegicus [5]", "value": 0.55, "unit": "ugequiv/g"}, {"measurement": "Radiolabel recovery", "setting": "Lung [6]", "value": 0.57, "unit": "ugequiv/g"}, {"measurement": "Radiolabel recovery", "setting": "Rattus norvegicus [7]", "value": 0.06, "unit": "ugequiv/g"}, {"measurement": "Radiolabel recovery", "setting": "Heart", "value": 0.06, "unit": "ugequiv/g"}, {"measurement": "Radiolabel recovery", "setting": "Muscle tissue", "value": "Not detected assumed BLQ"}, {"measurement": "Radiolabel recovery", "setting": "Thymus", "value": 0.46, "unit": "ugequiv/g"}, {"measurement": "Radiolabel recovery", "setting": "Spleen [8]", "value": "Not detected assumed BLQ"}, {"measurement": "Radiolabel recovery", "setting": "Blood", "value": "Not detected assumed BLQ"}, {"measurement": "Radiolabel recovery", "setting": "Lung [9]", "value": 0.883, "unit": "ugequiv/g"}, {"measurement": "Radiolabel recovery", "setting": "Adrenal gland [10]", "value": "Not sampled as not visualised in autoradiograph"}, {"measurement": "Radiolabel recovery", "setting": "Rattus norvegicus [11]", "value": "Not sampled as not visualised in autoradiograph"}, {"measurement": "Radiolabel recovery", "setting": "Lung [12]", "value": 0.7, "unit": "ugequiv/g"}, {"measurement": "Radiolabel recovery", "setting": "Rattus norvegicus [13]", "value": "Not detected assumed BLQ"}, {"measurement": "Radiolabel recovery", "setting": "Spleen [14]", "value": 0.51, "unit": "ugequiv/g"}, {"measurement": "Radiolabel recovery", "setting": "Rattus norvegicus [15]", "value": "Not detected assumed BLQ"}, {"measurement": "Radiolabel recovery", "setting": "Rattus norvegicus [16]", "value": "< 0.037", "unit": "ugequiv/g"}, {"measurement": "Radiolabel recovery", "setting": "Rattus norvegicus [17]", "value": "Not detected assumed BLQ"}, {"measurement": "Radiolabel recovery", "setting": "Rattus norvegicus [18]", "value": 0.73, "unit": "ugequiv/g"}, {"measurement": "Radiolabel recovery", "setting": "Lung [19]", "value": 0.15, "unit": "ugequiv/g"}, {"measurement": "Radiolabel recovery", "setting": "Harderian gland [20]", "value": 0.19, "unit": "ugequiv/g"}, {"measurement": "Radiolabel recovery", "setting": "Rattus norvegicus [21]", "value": "Not detected assumed BLQ"}]}
